NALP3 yeast inh: blocks the NALP3 inflammasome reconstituted in yeast | actives 0.39% (n = 330,000) | inhibition, % at 10 µM | Yeast reconstituted NLRP3/ASC/caspase-1, beta-gal luminescence, 24 h;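 active = inhibition of 50% or more; inactive = inhibition below 50%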;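 note: plate controls were induced DMSO wells for no effect and uninduced yeast grown without galactose for full effect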
T cell HTS: T cell immune modulators affecting CD8 T cell-vesicle binding. actives 0.068% (n = 330,000). 2C CD8+ T cell-vesicle binding, flow cytometry; active compounds read low. response (vesicle binding), % at 7 µM. AID 2052;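 active = response, share of CD8 T cells binding vesicles, and their 90th percentile fluorescence all below set limits, cut at about 80% in these data, passing the limit was not always enough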;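 note: values below 100% mean blocked vesicle binding to the CD8+ T cells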
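Benchmarks: naked versus QL9-loaded vesicles / Assay system: purified 2C TCR transgenic mouse naive CD8+ T cells / Technique: high-throughput flow cytometry with anti-B7-1 and anti-CD8 staining / Timing: Cell–vesicle co-incubation 1.5 h at 37 °C, staining 20 min on ice / Read-out: percent CD8+ FL2 mean versus row control / Probe or stimulus: QL9-loaded Drosophila micro-vesicles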
A1 inh: inhibitors of the anti-apoptotic protein A1, read as caspase activation; MEF A1-2A-BIM cells, Caspase-Glo 3/7 luminescence, 3 h; percent of clofoctol response, vehicle zero; caspase activation, % (concentration not given with the values); actives 0.066% (n = 330,000);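 active = over half of replicate activation scores above 10%, or exactly half above 10 with the replicate mean above 10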
NALP1 inh: NALP1 inhibition. inhibition, % at 10 µM. actives 0.61% (n = 280,000). S. cerevisiae NALP1/ASC/caspase-1 growth, X-gal OD620, 72 h; in the data active = inhibition mostly above about 24%, no sharp cut-off; inactive = mostly below about 32%
* = called active by the depositor. Hits are enriched below; roughly 1% of the tested compounds scored in any of these assays.

Results for O=C(Nc1ccc(Oc2cccnc2)cc1)C1CCN(Cc2cccc(Cl)c2)CC1 ?
NALP3 yeast inh: 25; T cell HTS: 170; A1 inh: 0; NALP1 inh: 36*

What do the screens show for `Cc1[nH]nc2c1C(c1cnn(C)c1)C(C#N)=C(N)O2` (stereo not given)?
NALP3 yeast inh: 17; T cell HTS: 59*; A1 inh: 1; NALP1 inh: -6

What do the screens show for `CN1C/C(=C/c2cccnc2)C(=O)/C(=C/c2cccnc2)C1`?
T cell HTS: 646; A1 inh: 0

What do the screens show for `Cc1nn(Cc2ccccc2)c2c1C(c1cccnc1)C(C#N)=C(N)O2` (stereo not given)?
NALP3 yeast inh: -3; T cell HTS: 192; A1 inh: 1; NALP1 inh: 41*

What do the screens show for `CN(Cc1cccc(F)c1)C(=O)c1ccc2c(=O)n3c(nc2c1)CCC3`?
NALP3 yeast inh: -8; T cell HTS: 358; A1 inh: 0; NALP1 inh: -2

How did CC(=O)c1c(O)c2ccccc2n(Cc2ccccc2)c1=O do in these assays?
NALP3 yeast inh: 17; T cell HTS: 58*; A1 inh: -1; NALP1 inh: 2

How did COc1ccc(C(=O)NNC(=O)C(=O)NC2CCCCC2)cc1 do in these assays?
NALP3 yeast inh: 12; T cell HTS: 263; A1 inh: 0; NALP1 inh: -10

Results for NC(=O)c1ccc(N2CCCCCC2)c([N+](=O)[O-])c1 ?
NALP3 yeast inh: 3; T cell HTS: 154; A1 inh: 1; NALP1 inh: -1

Results for Cc1ccsc1C(=O)Nc1ccc(O)c(-c2nc3ccccc3s2)c1 ?
NALP3 yeast inh: 2; T cell HTS: 196; A1 inh: 0; NALP1 inh: 2

How did CC1(C)C=C2C(=NN(c3ccccc3)C(N)=C2C#N)CO1 do in these assays?
NALP3 yeast inh: 16; T cell HTS: 193; A1 inh: 1; NALP1 inh: -46

Results for CC(=O)N1CCc2cc(S(=O)(=O)NCCC(=O)Nc3cc(C)cc(C)c3)ccc21 ?
NALP3 yeast inh: 14; T cell HTS: 259; A1 inh: -1; NALP1 inh: 40*

How did Cc1ccc(NC(=O)CN(C)C(=O)COc2cccc3cccnc23)cc1 do in these assays?
NALP3 yeast inh: 5; T cell HTS: 316; A1 inh: 1; NALP1 inh: 64*

What do the screens show for `Cc1cccc(Nc2nc3c(S(=O)(=O)c4ccccc4)nnn3c3ccccc23)c1`?
NALP3 yeast inh: 6; T cell HTS: 229; A1 inh: 7.4*; NALP1 inh: 17

What do the screens show for `CCN(C(=O)c1ccco1)C1C2CC3CC(C2)CC1C3` (stereo not given)?
NALP3 yeast inh: 33; T cell HTS: 480; A1 inh: 0; NALP1 inh: 8

What do the screens show for `COc1ccc(S(=O)(=O)N(CCCN2CCOCC2)Cc2cccc3ccccc23)cc1`?
NALP3 yeast inh: -6; T cell HTS: 280; A1 inh: 0; NALP1 inh: 39*

How did CC(C)C(C(=O)Nc1nccs1)N1C(=O)c2ccccc2C1=O (stereo not given) do in these assays?
NALP3 yeast inh: 12; T cell HTS: 255; A1 inh: 1; NALP1 inh: 28*

What do the screens show for `O=C(COC(=O)c1ccccc1Br)NCCC1=CCCCC1`?
NALP3 yeast inh: 8; T cell HTS: 676; A1 inh: 0; NALP1 inh: 38*

What do the screens show for `CCCCCC(=O)Nc1nnn(CCC)n1`?
NALP3 yeast inh: -7; T cell HTS: 316; A1 inh: 1; NALP1 inh: 43*

How did CCOc1cc(C(=O)CSc2nnc(CNc3ccc(Cl)cc3)o2)ccc1NC(=O)CC do in these assays?
NALP3 yeast inh: 8; T cell HTS: inactive; A1 inh: 8.7*; NALP1 inh: -25

Results for Cc1ccc(C(=O)Nc2scc(-c3ccccc3)c2C(=O)O)o1 ?
NALP3 yeast inh: -7; T cell HTS: 231; A1 inh: -6; NALP1 inh: 4

Results for COc1ccc(CCC(=O)NCCNC(=O)CCc2ccc(OC)cc2)cc1 ?
NALP3 yeast inh: 22; T cell HTS: 210; A1 inh: 0; NALP1 inh: 13

What do the screens show for `Cc1ccc(CNC(=O)CCS(=O)(=O)c2ccc(Br)s2)cc1`?
NALP3 yeast inh: 8; T cell HTS: 258; A1 inh: 0; NALP1 inh: 43*

Results for CC(C)c1ccc(NC(=O)C(c2ccc3c(c2)OCO3)N2CCCCC2)cc1 (stereo not given) ?
NALP3 yeast inh: 31; T cell HTS: 557; A1 inh: 1; NALP1 inh: 6

What do the screens show for `O=C(Nc1ccc(OC(F)(F)F)cc1)Nc1cccc([N+](=O)[O-])c1`?
NALP3 yeast inh: 43; T cell HTS: 314; A1 inh: -1; NALP1 inh: 59*

What do the screens show for `c1cc(CNC23CC4CC(CC(C4)C2)C3)ccn1`?
NALP3 yeast inh: 4; T cell HTS: 680; A1 inh: 0; NALP1 inh: 27*

Results for CCOc1ccc(CCNC(=O)CCS(=O)(=O)c2ccc(C)cc2)cc1OCC ?
NALP3 yeast inh: 3; T cell HTS: 0.0*; A1 inh: 0; NALP1 inh: 10

How did CNC(=O)Nc1cccc(-c2cc(-c3c(Cl)cccc3Cl)no2)c1 do in these assays?
NALP3 yeast inh: 48; T cell HTS: 494; A1 inh: 1; NALP1 inh: 8

How did C[C@@]12C(=O)Nc3ccc(Br)cc3C(=O)N1[C@H]1c3cc(Cl)ccc3OC[C@@H]1[C@@H]2c1ccccc1 do in these assays?
NALP3 yeast inh: 19; T cell HTS: 388; A1 inh: 1

Results for CN(C)C(CNC(=O)c1ccc(NS(=O)(=O)c2ccc(F)c(F)c2)cc1)c1ccccc1 (stereo not given) ?
NALP3 yeast inh: 9; T cell HTS: 469; A1 inh: 1

What do the screens show for `CCc1noc(C)c1C(=O)Nc1nc(-c2ccc(F)cc2)c(C)s1`?
NALP3 yeast inh: 13; T cell HTS: 186; A1 inh: inconclusive; NALP1 inh: 6

How did CC(C)(C)NC(=O)N1CCN(S(=O)(=O)c2ccc3c(c2)CCC3)CC1 do in these assays?
NALP3 yeast inh: 17; T cell HTS: 275; A1 inh: 1

How did O=C(COc1ccc2c3c(c(=O)oc2c1)CCCC3)NCc1cccnc1 do in these assays?
NALP3 yeast inh: 12; T cell HTS: 975; A1 inh: -1; NALP1 inh: 2

What do the screens show for `CCSc1nnc(NC(=O)c2cnccn2)s1`?
NALP3 yeast inh: 21; T cell HTS: 487; A1 inh: 0; NALP1 inh: -2

Results for COc1ccccc1OCc1nc(C#N)c(N2CCCC2)o1 ?
NALP3 yeast inh: 25; T cell HTS: 706; A1 inh: -1; NALP1 inh: 3

How did CCN(Cc1ccccc1)C1CCN(Cc2ccc(SC)cc2)CC1 do in these assays?
NALP3 yeast inh: 26; T cell HTS: 232; A1 inh: 1; NALP1 inh: 28*

Results for O=C(CN1CCN(C/C=C/c2ccccc2)CC1)NCc1ccccc1 ?
NALP3 yeast inh: 2; T cell HTS: 251; A1 inh: -1; NALP1 inh: 4

Results for CC1CCCN(CCOCCOc2ccc(Cl)cc2Br)C1 (stereo not given) ?
NALP3 yeast inh: 34; T cell HTS: 829; A1 inh: 0; NALP1 inh: 42*

Bioassay records (PubChem BioAssay)
